According to ChEMBL document CHEMBL1144782, “Isoindolo[2,1-a]quinoxaline derivatives, novel potent antitumor agents with dual inhibition of tubulin polymerization and topoisomerase I” (2008):

Key:
Format in all cases: functional
MDA-MB-435 = assay: Antitumor activity against human MDA-MB-435 cells
Summary of the method: (§1)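 Run by the NCI in its in vitro disease-oriented screen of about 60 human tumour cell lines. For each line it reports pGI50 (50% net growth inhibition), pTGI (total growth inhibition) and pLC50 (50% net cell death), each as –log molar concentration. Where an effect was not reached within the tested range, the highest tested concentration was used.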

A549 = assay: Antitumor activity against human A549 cells; summary of the method: as §1
[1] = Antitumor activity against human NCI-H322 cells; summary of the method: as §1
SF-295 = assay: Antitumor activity against human SF295 cells; summary of the method: as §1
NCI-H226 = assay: Antitumor activity against human NCI-H226 cells; summary of the method: as §1
CAKI-1 = assay: Antitumor activity against human CAKI1 cells; summary of the method: as §1
COLO 205 = assay: Antitumor activity against human COLO205 cells; summary of the method: as §1
SK-MEL-2 = assay: Antitumor activity against human SKMEL2 cells; summary of the method: as §1
MCF7 [2] = assay: Antitumor activity against human MCF7 cells; summary of the method: as §1
SNB-75 = assay: Antitumor activity against human SNB75 cells; details: Homo sapiens, SNB-75; summary of the method: as §1
TK-10 = assay: Antitumor activity against human TK10 cells
Summary of the method: (§2)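 NCI 60-cell-line screen. Parameters were GI50 (50% net growth inhibition), TGI and LC50, each reported as –log molar concentration. Where an effect was not reached within the tested range, the highest tested concentration was used in the calculation.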

SF-268 = assay: Antitumor activity against human SF268 cells; summary of the method: as §1
NCI-H460 = assay: Cell viability against human NCI-H460 cells at 10 uM
LOX IMVI = assay: Antitumor activity against human LOXIMVI cells; summary of the method: as §1
IGROV-1 = assay: Antitumor activity against human IGROV1 cells; summary of the method: as §1
KM12 = assay: Antitumor activity against human KM12 cells; summary of the method: as §1
CCRF-CEM = assay: Growth inhibition of human vinblastine-resistant CEM cells after 72 hrs by MTT assay
Summary of the method: (§3)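 Growth inhibition by MTT after 72 h incubation. Resistant sublines: LoVoDoxo and MCF-7 MDR were kept in 0.1 µg/mL doxorubicin; CEMVbl-100 was selected against vinblastine. GI50 given as mean ± SEM of three independent experiments. Resistance index is resistant-line GI50 over parental GI50.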

MCF7 [3] = assay: Resistance index, Ratio of GI50 for human multidrug-resistant MCF7 cells to GI50 for human MCF7 cells; summary of the method: as §3
SW-620 = assay: Antitumor activity against human SW620 cells; summary of the method: as §2
UACC-62 = assay: Antitumor activity against human UACC62 cells; summary of the method: as §2
Malme-3M = assay: Antitumor activity against human MALME3M cells; summary of the method: as §1
[4] = read-out: Log LC50 (the source's name) (converted)

## Cc1cccc2c1[nH]c(=O)c1c3ccccc3cn21
MDA-MB-435
  LC50 (50% net cell death): 95.5 µM
MDA-MB-435; read-out: pTGI (converted)
  TGI: 11.5 µM
A549
  GI50: 5.01 µM
A549; [4]
  CC50: > 100 µM
A549; read-out: pTGI (converted)
  TGI: > 100 µM
[1]
  GI50: 13.5 µM
  LC50 (50% net cell death): > 100 µM
[1]; read-out: pTGI (converted)
  TGI: 45.7 µM
SF-295
  GI50: 2.63 µM
SF-295; [4]
  CC50: > 100 µM
SF-295; read-out: pTGI (converted)
  TGI: 25.1 µM
NCI-H226
  GI50: 3.24 µM
  LC50 (50% net cell kill): > 100 µM
NCI-H226; read-out: pTGI (converted)
  TGI: 27.5 µM
CAKI-1
  GI50: 2.19 µM
  LC50: > 100 µM
CAKI-1; read-out: pTGI (converted)
  TGI: 8.71 µM
COLO 205
  GI50: 7.41 µM
  LC50: > 100 µM
COLO 205; read-out: pTGI (converted)
  TGI: 34.7 µM
SK-MEL-2
  GI50: 14.5 µM
  LC50: > 100 µM
SK-MEL-2; read-out: pTGI (converted)
  TGI: > 100 µM
MCF7 [2]
  GI50: < 0.01 µM
  LC50 (50% net cell kill): 39.8 µM
MCF7 [2]; read-out: pTGI (converted)
  TGI: 12.6 µM
SNB-75
  GI50: 30.9 µM
  LC50: > 100 µM
SNB-75; read-out: pTGI (converted)
  TGI: > 100 µM
TK-10
  GI50: 26.9 µM
TK-10; [4]
  CC50: > 100 µM
TK-10; read-out: pTGI (converted)
  TGI: 87.1 µM
SF-268
  GI50: 3.02 µM
SF-268; [4]
  CC50: 75.9 µM
SF-268; read-out: pTGI (converted)
  TGI: 8.51 µM
NCI-H460
  Activity: 2%
LOX IMVI
  GI50: 6.17 µM
  LC50 (50% net cell kill): 42.7 µM
LOX IMVI; read-out: pTGI (converted)
  TGI: 18.2 µM
IGROV-1
  GI50: 3.72 µM
IGROV-1; [4]
  CC50: > 100 µM
IGROV-1; read-out: pTGI (converted)
  TGI: > 100 µM
KM12
  GI50: 3.39 µM
  LC50 (50% net cell death): > 100 µM
KM12; read-out: pTGI (converted)
  TGI: 22.9 µM
CCRF-CEM
  GI50: 3 µM
MCF7 [3]
  RatioGI50: 2.2
SW-620
  GI50: 5.75 µM
SW-620; [4]
  CC50: 42.7 µM
SW-620; read-out: pTGI (converted)
  TGI: 17.8 µM
UACC-62
  GI50: 6.92 µM
  LC50: 95.5 µM
UACC-62; read-out: pTGI (converted)
  TGI: 28.2 µM
Malme-3M
  GI50: 8.32 µM
Malme-3M; [4]
  CC50: 67.6 µM
Malme-3M; read-out: pTGI (converted)
  TGI: 24.5 µM
